Test results: ChEMBL document CHEMBL4680253, “Hybrids of MEK inhibitor and NO donor as multitarget antitumor drugs” (Eur J Med Chem, 2020)
Activity calls are given as the source filed them. The calls are words filed in the database; no cut-off is given here.

Legend:
[1] = test system: MDA-MB-231; assay: Induction of apoptosis in human MDA-MB-231 cells assessed as necrotic cells at 1 uM incubated for 24 hrs by AnnexinV-FITC and propidium iodide staining based flow cytometry (reference value: 1.084%); format: functional
[2] = test system: HCT-116; assay: Antiproliferative activity against human HCT116 cells harboring KRAS G13D mutant assessed as inhibition of cell viability after 96 hrs by Celltiter-Glo assay; format: functional, cell-based; settings: HCT-116, 96 h
[3] = target: T1, Dual specificity mitogen-activated protein kinase kinase; MEK1/2 (Homo sapiens) (UniProt P36507+Q02750); assay: Inhibition of MEK in human A549 cells assessed as reduction in MEK phosphorylation at 10 uM incubated for 2 hrs by Western blot analysis; format: cell-based
T1 sequence (P36507 whole entry, looked up): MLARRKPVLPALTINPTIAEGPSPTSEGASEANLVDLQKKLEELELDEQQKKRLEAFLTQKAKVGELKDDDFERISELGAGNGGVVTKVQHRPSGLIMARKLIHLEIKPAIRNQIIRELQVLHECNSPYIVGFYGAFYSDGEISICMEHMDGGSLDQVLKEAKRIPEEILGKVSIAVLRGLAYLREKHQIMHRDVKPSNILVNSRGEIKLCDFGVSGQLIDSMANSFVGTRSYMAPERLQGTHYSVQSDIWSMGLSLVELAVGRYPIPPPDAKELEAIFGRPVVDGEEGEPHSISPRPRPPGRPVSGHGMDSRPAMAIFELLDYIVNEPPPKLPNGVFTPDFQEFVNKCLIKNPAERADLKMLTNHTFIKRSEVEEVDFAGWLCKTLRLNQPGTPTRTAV
T1 sequence (Q02750 whole entry, looked up): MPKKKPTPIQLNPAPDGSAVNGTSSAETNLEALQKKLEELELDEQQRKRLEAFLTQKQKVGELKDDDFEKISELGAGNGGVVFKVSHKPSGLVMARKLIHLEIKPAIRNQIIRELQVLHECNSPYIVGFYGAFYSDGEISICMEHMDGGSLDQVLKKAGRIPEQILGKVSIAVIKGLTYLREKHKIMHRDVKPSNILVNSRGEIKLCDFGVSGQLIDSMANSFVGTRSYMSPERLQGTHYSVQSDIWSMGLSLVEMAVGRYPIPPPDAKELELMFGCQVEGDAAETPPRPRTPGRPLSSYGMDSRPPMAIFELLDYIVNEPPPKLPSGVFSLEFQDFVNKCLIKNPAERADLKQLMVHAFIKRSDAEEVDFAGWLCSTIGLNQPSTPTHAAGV
Outline: (§1)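 A549 cells in RPMI-1640 with 10% FBS, treated 2 h. Cells lysed in RIPA with protease/phosphatase inhibitors on ice for 20 min. Equal protein run on 4-20% SDS-PAGE and blotted to PVDF. Membranes blocked in 5% milk, then probed overnight at 4 °C with rabbit mAbs to pMEK, MEK, pERK and ERK, followed by HRP secondary. GAPDH used as loading control.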

[4] = Prodrug release in human HCT-116 cells assessed as increase in intracellular NO level at 100 uM measured after 2 hr by DAF-FM DA reagent based laser confocal scanning microscopy; settings: hct-116, 2 h
[5] = test system: MDA-MB-231; assay: Antiproliferative activity against human MDA-MB-231 cells harboring KRAS G13D/BRAF G464V mutant assessed as inhibition of cell viability after 96 hrs by Celltiter-Glo assay; format: functional, cell-based; settings: MDA-MB-231, 96 h
[6] = test system: MDA-MB-231; assay: Induction of apoptosis in human MDA-MB-231 cells assessed as viable cells at 10 uM incubated for 24 hrs by AnnexinV-FITC and propidium iodide staining based flow cytometry (reference value: 90.962%); format: functional; settings: read-out: Activity
[7] = test system: MDA-MB-231; assay: Induction of apoptosis in human MDA-MB-231 cells assessed as necrotic cells at 10 uM incubated for 24 hrs by AnnexinV-FITC and propidium iodide staining based flow cytometry (reference value: 1.084%); format: functional
[8] = target: T1, Dual specificity mitogen-activated protein kinase kinase; MEK1/2 (Homo sapiens); assay: Inhibition of MEK in human MDA-MB-231 cells assessed as reduction in MEK phosphorylation at 10 uM incubated for 2 hrs by Western blot analysis; format: cell-based
Outline: (§2)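 MDA-MB-231 in RPMI-1640 with 10% FBS. Dose series at 1, 3 and 10 µM for 2 h or 24 h; time course at 1 µM or 10 µM over several time points. RIPA lysates with protease/phosphatase inhibitors, equal protein on 4-20% SDS-PAGE, PVDF transfer, 5% milk block. Probed overnight at 4 °C for pMEK, MEK, pERK and ERK, then HRP secondary.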

[9] = test system: MDA-MB-231; assay: Induction of apoptosis in human MDA-MB-231 cells assessed as late apoptotic cells at 10 uM incubated for 24 hrs by AnnexinV-FITC and propidium iodide staining based flow cytometry (reference value: 3.54%); format: functional
[10] = target: T1, Dual specificity mitogen-activated protein kinase kinase; MEK1/2 (Homo sapiens); assay: Inhibition of MEK in human A549 cells assessed as reduction in ERK phosphorylation at 1 uM incubated for 2 hrs by Western blot analysis; format: cell-based; outline: as §1
[11] = target: T1, Dual specificity mitogen-activated protein kinase kinase; MEK1/2 (Homo sapiens); assay: Inhibition of MEK in human A549 cells assessed as reduction in MEK phosphorylation by Western blot analysis; format: cell-based; settings: TDE = time-dependent effect; outline: as §1
[12] = test system: MDA-MB-231; assay: Induction of apoptosis in human MDA-MB-231 cells assessed as early apoptotic cells at 1 uM incubated for 24 hrs by AnnexinV-FITC and propidium iodide staining based flow cytometry (reference value: 4.4%); format: functional
[13] = test system: MDA-MB-231; assay: Induction of apoptosis in human MDA-MB-231 cells assessed as viable cells at 1 uM incubated for 24 hrs by AnnexinV-FITC and propidium iodide staining based flow cytometry (reference value: 90.962%); format: functional; settings: read-out: Activity
[14] = test system: MDA-MB-231; assay: Induction of apoptosis in human MDA-MB-231 cells assessed as late apoptotic cells at 1 uM incubated for 24 hrs by AnnexinV-FITC and propidium iodide staining based flow cytometry (reference value: 3.54%); format: functional
[15] = target: T1, Dual specificity mitogen-activated protein kinase kinase; MEK1/2 (Homo sapiens); assay: Inhibition of MEK in human A549 cells assessed as reduction in ERK phosphorylation by Western blot analysis; format: cell-based; settings: TDE = time-dependent effect; outline: as §1
[16] = Antiproliferative activity against human A375 cells harboring BRAF V600E mutant assessed as inhibition of cell viability after 96 hrs by Celltiter-Glo assay; format: functional, cell-based, A375/R; settings: A-375, 96 h
[17] = test system: HL-60; assay: Antiproliferative activity against human HL60 cells harboring NRAS […] mutant assessed as inhibition of cell viability after 96 hrs by Celltiter-Glo assay; format: functional, cell-based; settings: HL-60, 96 h
[18] = target: T1, Dual specificity mitogen-activated protein kinase kinase; MEK1/2 (Homo sapiens); assay: Inhibition of MEK in human MDA-MB-231 cells assessed as reduction in MEK phosphorylation at 1 to 10 uM incubated for 24 hrs by Western blot analysis; format: cell-based; settings: dose 1-10 µM; outline: as §2
[19] = target: T1, Dual specificity mitogen-activated protein kinase kinase; MEK1/2 (Homo sapiens); assay: Inhibition of MEK in human MDA-MB-231 cells assessed as reduction in MEK phosphorylation at 10 uM incubated for 4 hrs by Western blot analysis; format: cell-based; outline: as §2
[20] = test system: Vero; assay: Cytotoxicity against African green monkey Vero cells assessed as reduction in cell viability after 96 hrs by Celltiter-Glo assay; format: cell-based; settings: Chlorocebus sabaeus
Outline: (§3)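 Cells kept at 37 °C in humidified 5% CO2 with 10% FBS; Vero in DMEM, HL7702 in RPMI-1640. Compounds added to plated cells and incubated 96 h at 37 °C. Viability read by CellTiter-Glo reagent added directly to the wells. IC50 fitted from the readings.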

[21] = test system: A549; assay: Antiproliferative activity against human A549 cells harboring KRAS G12S mutant assessed as inhibition of cell viability after 96 hrs by Celltiter-Glo assay; format: functional, cell-based; settings: A549, 96 h
[22] = test system: MDA-MB-231; assay: Induction of apoptosis in human MDA-MB-231 cells assessed as early apoptotic cells at 10 uM incubated for 24 hrs by AnnexinV-FITC and propidium iodide staining based flow cytometry (reference value: 4.4%); format: functional
[23] = target: T1, Dual specificity mitogen-activated protein kinase kinase; MEK1/2 (Homo sapiens); assay: Inhibition of MEK in human MDA-MB-231 cells assessed as reduction in ERK phosphorylation at 10 uM incubated for 2 hrs by Western blot analysis; format: cell-based; outline: as §2
[24] = target: T1, Dual specificity mitogen-activated protein kinase kinase; MEK1/2 (Homo sapiens); assay: Inhibition of MEK in human MDA-MB-231 cells assessed as reduction in ERK phosphorylation at 10 uM incubated for 4 hrs by Western blot analysis; format: cell-based; outline: as §2
[25] = test system: L02; assay: Cytotoxicity against human HL7702 cells assessed as reduction in cell viability after 96 hrs by Celltiter-Glo assay; format: cell-based; settings: L02, 96 h; outline: as §3
[26] = target: T1, Dual specificity mitogen-activated protein kinase kinase; MEK1/2 (Homo sapiens); assay: Inhibition of MEK in human A549 cells assessed as reduction in ERK phosphorylation incubated for 2 hrs by Western blot analysis; format: cell-based; settings: dose 1-10 µM; outline: as §1
[27] = target: T1, Dual specificity mitogen-activated protein kinase kinase; MEK1/2 (Homo sapiens); assay: Inhibition of MEK in human A549 cells assessed as reduction in MEK phosphorylation incubated for 2 hrs by Western blot analysis; format: cell-based; settings: dose 1-10 µM; outline: as §1
[28] = target: T1, Dual specificity mitogen-activated protein kinase kinase; MEK1/2 (Homo sapiens); assay: Inhibition of MEK in human MDA-MB-231 cells assessed as reduction in ERK phosphorylation at 1 to 10 uM incubated for 24 hrs by Western blot analysis; format: cell-based; settings: dose 1-10 µM; outline: as §2

IC50 [2]: 670 nM
inhibition [3]: Active
Drug metabolism [4]: Metabolite_Detected
IC50 [5]: 93 nM
inhibition [8]: Active
inhibition [10]: Active
inhibition [11]: Tde
inhibition [15]: Tde
IC50 [17]: 530 nM
inhibition [18]: Active
inhibition [19]: 100%
IC50 [21]: 1100 nM
inhibition [23]: Active
inhibition [24]: 100%
inhibition [26]: Dose-dependent effect
inhibition [27]: Dose-dependent effect
inhibition [28]: Active
Structure (SMILES): CNS(=O)(=O)Nc1cccc(Cc2c(C)c3ccc(OCCOc4no[n+]([O-])c4S(=O)(=O)c4ccccc4)cc3oc2=O)c1F
Activity [1]: 3.613%
viability at 10 µM [6]: 57.2%
Activity [7]: 14.737%
Activity [9]: 5.11%
Activity [12]: 20.2%
viability at 1 µM [13]: 68%
Activity [14]: 8.15%
IC50 [16]: 330 nM
IC50 [20]: 4340 nM
Activity [22]: 22.9%
IC50 [25]: 2780 nM
